Experimental data reported in the array DNA melting data of Ke et al. (doi:10.1101/2024.01.08.574731).

Columns and labels:
[1] = folding enthalpy; higher = less favourable; fluorescence melt of hairpins on a sequencing array, two-state fit; conditions: sodium 0.088 M
Summary of the method: (§1)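 Folding enthalpy and melting temperature come from bootstrapped two-state fits to Cy3 fluorescence of library hairpins carrying annealed Cy3 and quencher oligos on a sequenced MiSeq flow cell. Imaging was done in 50 mM Na-HEPES pH 8.0, 25 mM NaCl, stepping by 2.5 °C up to 60 °C, and signals were normalised to pre-quench Cy3 and to control constructs. Results of four replicates were combined by inverse variance, and fitted temperatures were raised by 9.35 °C to match UV melts.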

[2] = melting temperature; fluorescence melt of hairpins on a sequencing array, two-state fit, raised by 9.35 °C to match UV melts; conditions: sodium 0.088 M
Summary of the method: as §1

Sequence	folding enthalpy [1]	Tm [2]
GAGAATGGAAACATTCTC (((((((....)))))))	-40.6 kcal/mol	54.7 °C
GCTGTCGAAAGACCAAGC ((((((....)))..)))	-19.5 kcal/mol	38.9 °C
GTTGTCGCGAAAGCGAAC (((..(((....))))))	-15.7 kcal/mol	56.9 °C
GACGCAACGAAAGTTGTC (((..(((....))))))	-10 kcal/mol	34.1 °C
GTAGACGAAAGTCCATAC ((((((....)))..)))	-10.2 kcal/mol	26 °C
GGGCCCACGAAAGTGCCC (((..(((....))))))	-18.8 kcal/mol	50.4 °C
GATCCTACCAGGATC ((((((...))))))	-39.6 kcal/mol	54.9 °C
GATCATTAATATGATC ((((((....))))))	-37.1 kcal/mol	45.5 °C
GTTTAGGAAACTAAAC ((((((....))))))	-30.6 kcal/mol	44.7 °C
GGATATCCGAAAGGATCC (((..(((....))))))	-11.4 kcal/mol	32.3 °C
CGTGGCGGAAACGCACG (((.(((....))))))	-26.5 kcal/mol	53.7 °C
GGCTGATCGAAAGATGCC (((..(((....))))))	-22.6 kcal/mol	43.9 °C
GAAACACGAAAGTGATTC (((.(((....))).)))	-29.6 kcal/mol	45.5 °C
GCGTTACTACGC ((((....))))	-26.7 kcal/mol	54.8 °C
GGTACCGAAAGGTTCACC ((((((....)))..)))	-13.6 kcal/mol	34.4 °C
GCTGGTGGAAACACCGGC ((.((((....)))).))	-36.1 kcal/mol	62.6 °C
GTGGATCGAAAGATGCAC (((.(((....))).)))	-45.9 kcal/mol	55.9 °C
GATCATCTACATGATC ((((((....))))))	-38.5 kcal/mol	46.2 °C
GCACTAGGAAACTAGCGC ((.((((....)))).))	-33.4 kcal/mol	45.5 °C
GGCGACTCGAAAGAGGCC (((..(((....))))))	-16.9 kcal/mol	49.7 °C
GGAGAAGGAAACTTCTTC (.(((((....))))).)	-23.1 kcal/mol	36.7 °C
GGACCCGGAAACGGACCC ((..(((....)))..))	-13.8 kcal/mol	32.7 °C
GGCGTGGGAAACCACGTC (.(((((....))))).)	-21.1 kcal/mol	62.3 °C

Sequence	folding enthalpy [1]	Tm [2]
GAATCGGGAAACCAATTC ((((.((....)).))))	-16.3 kcal/mol	28.4 °C
GGCACCGAAAGGTAGCC ((((((....))).)))	-36.9 kcal/mol	61.4 °C
CGGAAGCGGAAACGCCCG (((..(((....))))))	-21.3 kcal/mol	50.5 °C
GATGTCGGAAACGATATC (((.(((....))).)))	-48.3 kcal/mol	46.6 °C
GCGCCGCGAAAGCCGTGC ((.(.((....)).).))	-20.5 kcal/mol	52.1 °C
GCCGGGCGAAAGCTCCGC ((.(.((....)).).))	-13.1 kcal/mol	45.2 °C
GGATTGAAAAATCC (((((....)))))	-21.7 kcal/mol	44.5 °C
CGACGCGGAAACGCATCG (((.(((....))).)))	-28 kcal/mol	49.1 °C
GCCAAGGAAACTTGGC ((((((....))))))	-38.2 kcal/mol	62.9 °C
GATCTAGCTTAGATC ((((((...))))))	-29.4 kcal/mol	38.1 °C
GTTATTCGAAAGAACAAC (((.(((....))).)))	-20.6 kcal/mol	30.5 °C
GTCATTCGAAAGAAGGAC (((.(((....))).)))	-42.5 kcal/mol	51.9 °C
GGCGGCGAAAGCCCGGCC ((((((....)))..)))	-17.7 kcal/mol	61.5 °C
GAATACCGAAAGGTTTTC (((.(((....))).)))	-25.7 kcal/mol	39.5 °C
GGCCCCGAAAGGGCGCC ((((((....))).)))	-18.5 kcal/mol	68.6 °C
GTCCAAGGAAACTTAGAC (((.(((....))).)))	-13.7 kcal/mol	24.5 °C
GGACGTGGAAACGCGTCC (((((.(....).)))))	-45.2 kcal/mol	61.9 °C
GGTGATCGAAAGATACC (((.(((....))))))	-25.2 kcal/mol	37.5 °C
GAAGACGAAAGTCAGTTC ((((((....)))..)))	-15 kcal/mol	24 °C
GCCCTGCGAAAGCAAAGC ((..(((....)))..))	-6.64 kcal/mol	29.2 °C
GGTCTGGGAAACTAGGCC ((.((.(....).)).))	-33.4 kcal/mol	41.2 °C
GGTATAGAAATATACC ((((((....))))))	-26.4 kcal/mol	41.9 °C
GGTGCCCCGAAAGGGACC (((..(((....))))))	-16.2 kcal/mol	47.9 °C

Sequence	folding enthalpy [1]	Tm [2]
GTTATGTCGAAAGACAAC (((..(((....))))))	-10.6 kcal/mol	28.5 °C
GTCGGCGAAAGCCTGGAC ((((((....)))..)))	-15.2 kcal/mol	45 °C
GATCGGAGATCCGATC ((((((....))))))	-27.6 kcal/mol	56 °C
GGGCACGGAAACGTGCTC (.(((((....))))).)	-14.6 kcal/mol	63.2 °C
GCCCAACGAAAGTTAGGC (((.(((....))).)))	-34.3 kcal/mol	48.7 °C
TGCAGGAAACTGCA (((((....)))))	-19.6 kcal/mol	51.8 °C
GACATGCGAAAGCAAGTC (((.(((....))).)))	-25.5 kcal/mol	53.3 °C
GATCTCGTTCGAGATC ((((((....))))))	-41.4 kcal/mol	60.9 °C
GTGTTTGGAAACAGACAC ((((.((....)).))))	-36 kcal/mol	44.1 °C
GAAAGAGGAAACTCTTTC (((((((....)))))))	-37.8 kcal/mol	51.2 °C
GCGCTTCCGAAAGGACGC (((..(((....))))))	-20.3 kcal/mol	52 °C
GCGACATTTCGC ((((....))))	-22 kcal/mol	48.8 °C
GCCTAATCGAAAGATGGC (((..(((....))))))	-27.4 kcal/mol	44.1 °C
GATCATGCTATGATC ((((((...))))))	-27.9 kcal/mol	49.9 °C
GACCCTGGAAACAGGATC ((.((((....)))).))	-21.8 kcal/mol	37.6 °C
GCGCTTGGAAACAGGTGC ((.(.((....)).).))	-28.5 kcal/mol	40.6 °C
GAAGTGCGAAAGCATTTC (((.(((....))).)))	-23.5 kcal/mol	51 °C
GTCTGCGGAAACGTGGAC (((..((....))..)))	-32.4 kcal/mol	47.5 °C
GCTTGCGAAAGCAACAGC ((((((....)))..)))	-11.4 kcal/mol	44.4 °C
GATCTTTTAAAGATC ((((((...))))))	-30.9 kcal/mol	43.8 °C
GTGATAGGAAACTGTCAC ((((.((....)).))))	-36.5 kcal/mol	45.7 °C
GCAGGGCGAAAGCCGGGC ((..(((....)))..))	-17.4 kcal/mol	56.9 °C
GCCCAGCGAAAGCCAGGC (((..((....))..)))	-20.6 kcal/mol	55.2 °C
